Assay outcomes as filed in PubChem BioAssay.
Hits are enriched below; roughly 3.3% of the tested compounds scored in any of these assays.
TCR CD3 inh: inhibitors of human TCR-CD3 interaction | TAMRA-labeled TCR probe fluorescence, biochemical | inhibition, % at 9.4 µM | 360,000 tested, 0.37% active; in the data active = inhibition above about 19%;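 note: recombinant mutant TCR 2C K166C tagged with TAMRA read by polarization; 0% = receptor in buffer alone and 100% = receptor with positive control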
SIAE primary: blocks human sialic acid acetylesterase | 370,000 tested, 0.69% active | inhibition, % at 9.66 µM | AID 1053197 | SIAE FP-Rh probe binding, fluorescence polarization | Q9HAT2;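 active = inhibition above a cutoff: mean of compounds within the control limits plus 3 SD of those, cut at about 17% in these data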;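 note: 0% = plate median of compound wells and 100% = probe without SIAE protein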
ABHD4 inh: inhibitors of mouse ABHD4; Q8VD66; purified mABHD4, FP-Rh probe fluorescence polarization; inhibition, % at 8.92 µM; 370,000 tested, 0.54% active; AID 720543;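 active = inhibition exceeding the mean over every tested compound plus 3 SD, cut at about 30% in these data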;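 note: 0% = plate median of compound wells and 100% = S159A mutant with DMSO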
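Test system: mABHD4 protein; Read-out basis: % inhibition; Incubation: 45 min + 60 min at 25 °C; Repeats: single replicate; Technique: fluorescence polarization with parallel and perpendicular emission, 525/598 nm; Compound: 8.92 µM, single dose; Benchmarks: full inhibition S159A mutant plus DMSO, zero as sample-well median.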
rCAG binder: molecules binding r(CAG) RNA repeats; r(CAG) RNA repeat, TO-PRO-1 dye displacement fluorescence; inhibition, % at 3 µM; 370,000 tested, 1.3% active; AID 651821;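 active = inhibition above the plate cutoff, the mean of all test compounds on that plate plus 3 SD, cut at about 35% in these data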;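 note: 0% = DMSO alone and 100% = 100 µM mitoxantrone as full dye displacement; higher means more dye released from RNA so lower well fluorescence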
PRMT1 inh: blocks human protein arginine methyltransferase 1; inhibition, % at 2.79 µM; recombinant PRMT1, activity-based probe fluorescence polarization; AID 652257; Q99873; 370,000 tested, 1.3% active;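 active = inhibition above about 21% made by adding two undisclosed values, limit read from the data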
Target sequence (Q99873 whole entry, looked up): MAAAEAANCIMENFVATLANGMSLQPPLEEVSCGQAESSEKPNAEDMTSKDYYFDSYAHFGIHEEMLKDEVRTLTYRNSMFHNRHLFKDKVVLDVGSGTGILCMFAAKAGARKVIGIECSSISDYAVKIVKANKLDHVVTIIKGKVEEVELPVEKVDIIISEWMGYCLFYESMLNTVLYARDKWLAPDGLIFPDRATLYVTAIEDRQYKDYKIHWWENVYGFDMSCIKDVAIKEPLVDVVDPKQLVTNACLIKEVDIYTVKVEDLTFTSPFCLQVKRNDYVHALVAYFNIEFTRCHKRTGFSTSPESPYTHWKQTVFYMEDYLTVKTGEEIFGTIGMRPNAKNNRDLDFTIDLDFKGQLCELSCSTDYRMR
PRMT1 confirm: confirmation of human PRMT1 inhibitors; 3,300 tested, 42% active; shares compounds with PRMT1 inh; inhibition, % at 2.79 µM; recombinant His-PRMT1, activity-based probe fluorescence polarization; AID 687036;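 active = mean inhibition across replicates above the hit cutoff derived for the earlier primary screen, cut at about 22% in these data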
An asterisk follows results filed as active.

`COc1ccc(C2=NN(C(=O)COC(=O)c3ccc(S(C)(=O)=O)c([N+](=O)[O-])c3)C(c3ccco3)C2)cc1` (stereo unspecified) gave TCR CD3 inh -5, SIAE primary 2, ABHD4 inh 20, rCAG binder 25, PRMT1 inh 41* and PRMT1 confirm 0.
For CCOC(=O)C1NC(=O)CC1c1ccccc1 (stereo unspecified) the results were TCR CD3 inh -5, SIAE primary 6, ABHD4 inh -14, rCAG binder 3 and PRMT1 inh -1.
`CC(=O)Nc1ccc(NC(=O)CC2SC(=O)N(CC(=O)c3ccccc3)C2=O)cc1` (stereo unspecified) gave TCR CD3 inh 6, SIAE primary 0, ABHD4 inh -1, rCAG binder 5, PRMT1 inh 29* and PRMT1 confirm 20.
Screening O=C(CCN1CCCC1Cc1ccccc1)c1ccc2c(c1)OCCO2 (stereo unspecified) returned TCR CD3 inh 8, SIAE primary -5, ABHD4 inh -5, rCAG binder -2, PRMT1 inh 37* and PRMT1 confirm 40*.
CC1CCN(Cc2nnnn2CCCC(=O)N(C)C2CCOC2)CC1 (stereo unspecified) was read as TCR CD3 inh -1, SIAE primary 6, ABHD4 inh -7, rCAG binder -5 and PRMT1 inh 1.
Screening Cc1ccc(N2C(=O)CC(Sc3ncccc3C(=O)O)C2=O)cc1 (stereo unspecified) returned TCR CD3 inh 4, SIAE primary 12, ABHD4 inh 0, rCAG binder -3 and PRMT1 inh 1.
`O=C(COc1cccc(Cl)c1)NNC(=S)Nc1ccccc1` gave TCR CD3 inh -1, SIAE primary 2, ABHD4 inh 3, rCAG binder 2 and PRMT1 inh 10.
For O=S(=O)(c1ccccc1F)N1CCC(c2nc3ccccc3o2)CC1 the results were SIAE primary 6, ABHD4 inh 7, rCAG binder 3 and PRMT1 inh 3.
For CCOc1ccc(CCNC(=O)c2cc(-c3ccccc3)c(N3CCOCC3)s2)cc1OC the results were SIAE primary -2, ABHD4 inh 1, rCAG binder 10 and PRMT1 inh 4.
Screening CC(C)CN1C(=O)N2Cc3ccccc3C2CS1(=O)=O (stereo unspecified) returned SIAE primary -2, ABHD4 inh 5, rCAG binder -1 and PRMT1 inh 0.
`Cc1cccc(N2C(=O)CC(Sc3ccccc3C(=O)O)C2=O)c1` (stereo unspecified) gave TCR CD3 inh 3, SIAE primary 3, ABHD4 inh 9, rCAG binder 0, PRMT1 inh 60* and PRMT1 confirm 22*.
`CC(=Nc1cccc(C)c1)c1sc2ccccc2c1O` gave TCR CD3 inh 2, SIAE primary 7, ABHD4 inh 4, rCAG binder 0, PRMT1 inh 26* and PRMT1 confirm 19.
C/C(N)=C(/C#N)C(=O)CSc1nc2ccc(C)cc2[nH]1 was read as TCR CD3 inh 4, SIAE primary 3, ABHD4 inh 6, rCAG binder 4, PRMT1 inh 26* and PRMT1 confirm 4.
`CCCc1nc2ccc(Cl)cn2c1Cc1cccc(Cl)c1` gave TCR CD3 inh -6, SIAE primary 4, ABHD4 inh -11, rCAG binder 6 and PRMT1 inh 6.
O=C(O)c1ccccc1-c1c2cc(I)c(=O)c(I)c-2oc2c(I)c(O)c(I)cc12 was read as TCR CD3 inh -258, SIAE primary -292, ABHD4 inh -243, rCAG binder -76, PRMT1 inh 83* and PRMT1 confirm 75*.
O=C(NCc1ccc2c(c1)OCO2)c1nc(S(=O)(=O)Cc2ccccc2F)ncc1Cl was read as TCR CD3 inh -5, SIAE primary 1, ABHD4 inh 4, rCAG binder 2, PRMT1 inh 29* and PRMT1 confirm 22*.
Screening COC(=O)c1ccccc1NC(=O)CSc1nnc(-c2ccncc2)o1 returned TCR CD3 inh -6, SIAE primary -4, ABHD4 inh 8, rCAG binder 22, PRMT1 inh 34* and PRMT1 confirm 45*.
For CSc1nnc(N2C(=O)C(O)=C(C(=O)c3ccco3)C2c2cccc(Cl)c2)s1 (stereo unspecified) the results were TCR CD3 inh -3, SIAE primary -12, ABHD4 inh -20, rCAG binder 31, PRMT1 inh 30* and PRMT1 confirm 18.
Screening O=C(Nc1cc(S(=O)(=O)N2CCOCC2)ccc1N1CCCC1)c1cc2c(s1)CCCC2 returned SIAE primary -1, ABHD4 inh -3 and PRMT1 inh -4.
Cc1ccccc1CS(=O)(=O)Cc1ccc(C(=O)Nc2ccc(F)cc2F)o1 was read as SIAE primary 4, ABHD4 inh -3, rCAG binder 3 and PRMT1 inh 11.
For COc1cc(NC(=O)Nc2ccc3c(c2)OCO3)cc(OC)c1OC the results were TCR CD3 inh 4, SIAE primary 4, ABHD4 inh -4, rCAG binder 0 and PRMT1 inh -4.
CCOC(=O)Cc1nc(N2CCCN(C(C)=O)CC2)c2c(C)c(C(=O)OCC)sc2n1 was read as SIAE primary -3, ABHD4 inh 4, rCAG binder 4 and PRMT1 inh 7.
`Cc1ccc(Cn2nnc3c2-c2ccccc2S(=O)(=O)N(C(C)(C)C)C3)cc1` gave SIAE primary 7, ABHD4 inh 1, rCAG binder -1 and PRMT1 inh -1.
Screening COc1ccc(C2CC(=O)N3CN(c4ccc(C)c(Cl)c4)CSC3=C2C#N)cc1OC (stereo unspecified) returned TCR CD3 inh -6, SIAE primary -11, ABHD4 inh 9, rCAG binder 21, PRMT1 inh 41* and PRMT1 confirm 25*.
`COc1ccc(S(=O)(=O)N2CCOCC2)cc1NC(=O)CSc1nnc(C2CC2)n1C1CC1` gave TCR CD3 inh 3, SIAE primary -6, ABHD4 inh 8, rCAG binder 0, PRMT1 inh 40* and PRMT1 confirm 0.
`CCOC(=O)C1CCCN(C2CC(=O)N(c3ccc(C)c(C)c3)C2=O)C1` (stereo unspecified) gave TCR CD3 inh -3, SIAE primary -6, ABHD4 inh 1, rCAG binder 0, PRMT1 inh 46* and PRMT1 confirm 4.
COC(=O)c1cccc(Cn2c(Cl)c(/C=N/Nc3ccccc3C)sc2=O)c1 was read as TCR CD3 inh 4, SIAE primary 4, ABHD4 inh 4, rCAG binder 13, PRMT1 inh 79* and PRMT1 confirm 1.
